# Test results from ChEMBL document CHEMBL3046654, “Penoxsulam--structure-activity relationships of triazolopyrimidine sulfonamides” (Bioorg Med Chem, 2009).
# Experiments:
# Abutilon theophrasti = assay: Post-emergence herbicidal activity against Abutilon theophrasti (velvetleaf) compound treated as foliar application measured after 2 weeks; assay type: functional
# Outline: (§1)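 Greenhouse post-emergence foliar screen in 64 cm² pots. Seed treatments were used on some species to aid germination. Plants were grown 7–21 days at 23–29 °C day/22–28 °C night under a 15 h photoperiod. Sprayed at 2–12 cm height and the 1–4 true leaf stage.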
# Veronica hederifolia = assay: Post-emergence herbicidal activity against Veronica hederifolia compound treated as foliar application measured after 2 weeks; assay type: functional; outline: as §1
# Echinochloa crus-galli [1] = assay: Post-emergence herbicidal activity against Echinochloa crus-galli (barnyard grass) compound treated as foliar application measured after 2 weeks; assay type: functional; outline: as §1
# Xanthium strumarium = assay: Post-emergence herbicidal activity against Xanthium strumarium (cocklebur) compound treated as foliar application measured after 2 weeks; assay type: functional; outline: as §1
# Digitaria sanguinalis = assay: Post-emergence herbicidal activity against Digitaria sanguinalis (hairy crabgrass) compound treated as foliar application measured after 2 weeks; assay type: functional; outline: as §1
# Setaria faberi = assay: Post-emergence herbicidal activity against Setaria faberi (Giant Foxtail) compound treated as foliar application measured after 2 weeks; assay type: functional; outline: as §1
# [2] = Inhibition of acetolactatae synthase; settings: read-out: I50
# Outline: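 Barley ALS: etiolated shoots of 5–6 d old Hector Spring barley homogenized at 0–4 °C in 20 mM HEPES pH 7.2, 1 mM EDTA, 5 mM DTT, then 33% (NH4)2SO4 cut. Reaction: 20 mM HEPES pH 7.2, 5 mM MgCl2, 0.25 mM TPP, FAD, 22.5 mM pyruvate, 0.7% DMSO final, 37 °C, 30 min. Acid decarboxylation to acetoin, then creatine/1-naphthol colour read at 530 nm. Reported as I50 (nM).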
# Ipomoea hederacea = assay: Post-emergence herbicidal activity against Ipomoea hederacea (ivy-leaved morning glory) compound treated as foliar application measured after 2 weeks; assay type: functional; outline: as §1
# Chenopodium album = assay: Post-emergence herbicidal activity against Chenopodium album compound treated as foliar application measured after 2 weeks; assay type: functional; outline: as §1
# Ipomoea = assay: Post-emergence herbicidal activity against Ipomoea spp. compound treated as foliar application measured after 2 weeks; assay type: functional; outline: as §1
# Sorghum halepense = assay: Post-emergence herbicidal activity against Sorghum halepense (Johnson grass) compound treated as foliar application measured after 2 weeks; assay type: functional; outline: as §1
# Alopecurus = assay: Post-emergence herbicidal activity against Alopecurus spp. compound treated as foliar application measured after 2 weeks; assay type: functional; outline: as §1
# Datura stramonium = assay: Post-emergence herbicidal activity against Datura stramonium compound treated as foliar application measured after 2 weeks; assay type: functional; outline: as §1
# Avena fatua = assay: Post-emergence herbicidal activity against Avena fatua compound treated as foliar application measured after 2 weeks; assay type: functional; outline: as §1
# Oryza sativa [3] = assay: Phytotoxicity against Oryza sativa (rice); assay type: organism-based; settings: in vivo
# Stellaria media = assay: Post-emergence herbicidal activity against Stellaria media compound treated as foliar application measured after 2 weeks; assay type: functional; outline: as §1
# Helianthus = assay: Post-emergence herbicidal activity against Helianthus spp. compound treated as foliar application measured after 2 weeks; assay type: functional; outline: as §1
# Fallopia convolvulus = assay: Post-emergence herbicidal activity against Fallopia convolvulus compound treated as foliar application measured after 2 weeks; assay type: functional; outline: as §1
# Amaranthus retroflexus = assay: Post-emergence herbicidal activity against Amaranthus retroflexus compound treated as foliar application measured after 2 weeks; assay type: functional; outline: as §1
# Pontederia vaginalis = assay: Post-emergence herbicidal activity against three-leaf stage Monochoria vaginalis under green-house condition by water injection treatment method; assay type: functional
# Outline: (§2)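 Greenhouse paddy test. Seed was sown on saturated Metro Mix, covered with about 0.5 cm mix and held 48 h dark at 30 °C, 95% RH; about 15 d from seed soaking to treatment. Treatment solution was injected into the water. Rates were set per pot surface area, with serial rates made by halving the volume delivered. Held at 16 h day length, 29 °C.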
# Echinochloa crus-galli [4] = assay: Post-emergence herbicidal activity against three-leaf stage Echinochloa crus-galli (barnyard grass) under green-house condition by water injection treatment method; assay type: functional; outline: as §2
# Oryza sativa [5] = assay: Phytotoxicity against three-leaf stage Oryza sativa (rice) under green-house condition by water injection treatment method; assay type: organism-based; outline: as §2
# Cyperus difformis = assay: Post-emergence herbicidal activity against three-leaf stage Cyperus difformis under green-house condition by water injection treatment method; assay type: functional; outline: as §2
# [6] = test system: Schoenoplectiella juncoides; assay: Post-emergence herbicidal activity against three-leaf stage Schoenoplectiella juncoides under green-house condition by water injection treatment method; assay type: functional; outline: as §2
SMILES,GR80 (Abutilon theophrasti) [ppm],GR80 (Veronica hederifolia) [ppm],GR80 (Echinochloa crus-galli [1]) [ppm],GR80 (Xanthium strumarium) [ppm],GR80 (Digitaria sanguinalis) [ppm],GR80 (Setaria faberi) [ppm],IC50 [2] [nM],GR80 (Ipomoea hederacea) [ppm],GR80 (Chenopodium album) [ppm],GR80 (Ipomoea) [ppm],GR80 (Sorghum halepense) [ppm],GR80 (Alopecurus) [ppm],GR80 (Datura stramonium) [ppm],GR80 (Avena fatua) [ppm],GR20 (Oryza sativa [3]) [ppm],GR80 (Stellaria media) [ppm],GR80 (Helianthus) [ppm],GR80 (Fallopia convolvulus) [ppm],GR80 (Amaranthus retroflexus) [ppm],also measured
COc1ncc(C)c2nc(NS(=O)(=O)c3c(Cl)cccc3Cl)nn12,<15,<15,250,<15,250,250,7,<15,<15,<15,250,250,<15,250,250,<15,<15,<15,<15,–
COc1ncc(Cl)c2nc(NS(=O)(=O)c3c(Cl)cccc3Cl)nn12,1,1,4,1,4,4,0.6,1,1,1,4,4,1,4,4,1,1,1,1,–
COc1cnc(OC)n2nc(NS(=O)(=O)c3c(OCC(F)(F)F)cccc3C(F)(F)F)nc12,–,–,–,–,–,–,–,–,–,–,–,–,–,–,–,–,–,–,–,GR80 (Pontederia vaginalis): 5 gAi/ha; GR80 (Echinochloa crus-galli [4]): 19 gAi/ha; GR20 (Oryza sativa [5]): 51 gAi/ha; GR80 (Cyperus difformis): 36 gAi/ha; GR80 [6]: 21 gAi/ha
COc1cc2nc(NS(=O)(=O)c3c(Cl)cccc3Cl)nn2c(OC)n1,>1000,>1000,>1000,>1000,>1000,>1000,195,>1000,>1000,>1000,>1000,>1000,>1000,>1000,> 1000,>1000,>1000,>1000,>1000,–
COc1nccc2nc(NS(=O)(=O)c3c(Cl)cccc3Cl)nn12,475,475,500,475,500,500,1040,475,475,475,500,500,475,500,500,475,475,475,475,–
CCOc1cnc(OC)n2nc(NS(=O)(=O)c3c(Cl)cccc3Cl)nc12,216,216,250,216,250,250,2,216,216,216,250,250,216,250,250,216,216,216,216,–
COc1cnc(OC)n2nc(NS(=O)(=O)c3c(Cl)cccc3Cl)nc12,2,2,4,2,8,8,0.6,2,2,2,8,8,2,8,8,2,2,2,2,–
COc1nc(F)cc2nc(NS(=O)(=O)c3c(Cl)cccc3Cl)nn12,62,62,8,62,8,8,27,62,62,62,8,8,62,8,8,62,62,62,62,–
CCOc1cccc(C(F)(F)F)c1S(=O)(=O)Nc1nc2c(OC)cnc(OC)n2n1,2,2,4,2,191,191,–,2,2,2,191,191,2,191,250,2,2,2,2,GR80 (Pontederia vaginalis): 1 gAi/ha; GR80 (Echinochloa crus-galli [4]): 1 gAi/ha; GR20 (Oryza sativa [5]): 1 gAi/ha; GR80 [6]: 3 gAi/ha
COc1ncc(F)c2nc(NS(=O)(=O)c3c(Cl)cccc3Cl)nn12,19,19,>125,19,>125,>125,12,19,19,19,>125,>125,19,>125,> 125,19,19,19,19,–
COc1cnc(OC)n2nc(NS(=O)(=O)c3cc(Cl)ccc3Cl)nc12,19,19,1000,19,>1000,>1000,–,19,19,19,>1000,>1000,19,>1000,< 2,19,19,19,19,–
